pIC50, pKi: −log10 of the molar value. The source made the active and inactive calls. The rule behind the calls is not given here.
How the values were obtained:
[1] = biological target: Receptor-type tyrosine-protein phosphatase beta (Homo sapiens, UniProt P23467); test: Inhibition of human recombinant PTPbeta
How it was run: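 Human recombinant PTPβ; 1 mM p-nitrophenyl phosphate preincubated 5 min at 30 °C with varying inhibitor concentrations in 0.05 M BISTRIS pH 7.0 with 100 mM NaCl, 0.05% Brij-35, 0.8 vol% DMSO and 1 mM diethylenetriamine pentaacetic acid. Enzyme was added to start the reaction and A410 was followed over time. IC50 is the concentration halving activity after 5 min. For competitive inhibition, Ki was taken as ½ IC50 at substrate equal to Km.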

Homo sapiens = species on record: Homo sapiens; test: Inhibition of human PP1 at 50 uM
[2] = Inhibition of Yersinia PTP
How it was run: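 Recombinant Yop51* enzyme; p-nitrophenyl phosphate at 0.5–4.0 mM in 0.05 M BISTRIS pH 6.5 with 100 mM NaCl, 0.05% Brij-35, 0.6 vol% DMSO, 0.4 mM EDTA and 1 mM DTT. Substrate and inhibitor were preincubated 5 min at 30 °C, then enzyme was added. Initial rates were read as p-nitrophenol A410 (ε 18,300 M⁻¹ cm⁻¹). Ki came from Lineweaver–Burk analysis at several inhibitor levels, reported as mean and standard deviation.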

[3] = Selectivity for human recombinant PTPbeta over Yersinia PTP

Receptor-type tyrosine-protein phosphatase beta, sequence (P23467 whole entry): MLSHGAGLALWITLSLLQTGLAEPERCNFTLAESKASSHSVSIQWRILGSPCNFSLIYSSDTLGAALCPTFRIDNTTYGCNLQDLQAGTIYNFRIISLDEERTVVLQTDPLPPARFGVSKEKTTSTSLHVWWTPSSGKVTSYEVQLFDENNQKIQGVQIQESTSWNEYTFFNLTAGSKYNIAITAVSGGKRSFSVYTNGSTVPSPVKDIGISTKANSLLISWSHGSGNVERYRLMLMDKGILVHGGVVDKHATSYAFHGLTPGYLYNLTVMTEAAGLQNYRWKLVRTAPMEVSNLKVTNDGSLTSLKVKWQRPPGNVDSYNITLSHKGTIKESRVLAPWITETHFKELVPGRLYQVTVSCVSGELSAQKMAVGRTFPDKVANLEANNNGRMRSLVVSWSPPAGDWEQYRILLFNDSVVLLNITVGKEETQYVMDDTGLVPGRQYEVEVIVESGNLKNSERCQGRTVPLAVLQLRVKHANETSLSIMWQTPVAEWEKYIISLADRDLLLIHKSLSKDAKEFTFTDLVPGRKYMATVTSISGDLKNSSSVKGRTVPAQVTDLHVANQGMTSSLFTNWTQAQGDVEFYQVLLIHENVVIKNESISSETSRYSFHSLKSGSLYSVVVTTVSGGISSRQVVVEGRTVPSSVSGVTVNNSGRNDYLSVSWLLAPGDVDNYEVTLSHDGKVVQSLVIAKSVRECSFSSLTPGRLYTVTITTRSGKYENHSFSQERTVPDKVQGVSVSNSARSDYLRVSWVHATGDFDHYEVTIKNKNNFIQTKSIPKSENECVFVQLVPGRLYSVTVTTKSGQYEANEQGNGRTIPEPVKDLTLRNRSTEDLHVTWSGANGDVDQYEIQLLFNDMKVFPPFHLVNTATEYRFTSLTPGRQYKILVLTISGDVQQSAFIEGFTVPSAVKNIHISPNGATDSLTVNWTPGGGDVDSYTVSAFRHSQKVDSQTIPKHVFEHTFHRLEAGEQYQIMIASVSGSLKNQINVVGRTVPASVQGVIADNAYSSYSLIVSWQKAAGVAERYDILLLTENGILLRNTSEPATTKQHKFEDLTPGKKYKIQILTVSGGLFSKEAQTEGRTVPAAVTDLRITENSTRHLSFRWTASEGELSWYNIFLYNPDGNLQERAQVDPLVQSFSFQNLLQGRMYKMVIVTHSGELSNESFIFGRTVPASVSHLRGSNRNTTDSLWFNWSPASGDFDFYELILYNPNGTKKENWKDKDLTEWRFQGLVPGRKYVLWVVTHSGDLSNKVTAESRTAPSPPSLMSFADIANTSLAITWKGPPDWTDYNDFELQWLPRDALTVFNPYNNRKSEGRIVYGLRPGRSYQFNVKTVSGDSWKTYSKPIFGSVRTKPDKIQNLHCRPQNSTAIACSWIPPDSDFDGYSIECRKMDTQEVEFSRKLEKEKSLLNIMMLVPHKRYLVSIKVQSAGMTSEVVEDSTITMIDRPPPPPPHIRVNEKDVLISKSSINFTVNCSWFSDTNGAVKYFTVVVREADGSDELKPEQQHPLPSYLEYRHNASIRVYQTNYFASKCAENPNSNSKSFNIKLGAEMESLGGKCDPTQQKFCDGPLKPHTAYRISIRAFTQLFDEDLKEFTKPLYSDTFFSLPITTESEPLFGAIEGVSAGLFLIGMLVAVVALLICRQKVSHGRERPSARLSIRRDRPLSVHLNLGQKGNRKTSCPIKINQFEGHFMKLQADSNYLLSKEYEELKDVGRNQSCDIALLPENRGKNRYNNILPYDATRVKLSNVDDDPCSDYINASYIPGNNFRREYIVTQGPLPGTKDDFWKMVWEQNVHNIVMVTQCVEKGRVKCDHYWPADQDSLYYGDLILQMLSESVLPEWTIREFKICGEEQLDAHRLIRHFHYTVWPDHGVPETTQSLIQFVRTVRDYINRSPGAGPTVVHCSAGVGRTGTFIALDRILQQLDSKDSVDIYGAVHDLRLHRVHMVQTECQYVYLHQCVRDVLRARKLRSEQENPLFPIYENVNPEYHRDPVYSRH

Compound | pIC50 [1] | Activity (Homo sapiens) | pKi [2] | fold change (FC) [3]
CCCOc1c2cccc1Cc1cc(C(P(=O)(O)O)P(=O)(O)O)cc(c1O)Cc1cccc(c1OCCC)Cc1cc(C(P(=O)(O)O)P(=O)(O)O)cc(c1O)C2 | 4.49 | inactive | 5.85 | –
O=P(O)(O)C(c1ccc(O)cc1)P(=O)(O)O | – | – | 3.24 | –
O=P(O)(O)Cc1cc2c(O)c(c1)Sc1cc(CP(=O)(O)O)cc(c1O)Sc1cc(CP(=O)(O)O)cc(c1O)Sc1cc(CP(=O)(O)O)cc(c1O)S2 | 6.89 | inactive | 6.66 | 3
O=P(O)(O)Cc1cc2c(O)c(c1)Cc1cc(CP(=O)(O)O)cc(c1O)Cc1cc(CP(=O)(O)O)cc(c1O)Cc1cc(CP(=O)(O)O)cc(c1O)C2 | 5.42 | inactive | 6.04 | –
O=P(O)(O)C(c1cc2c(O)c(c1)Cc1cc(C(P(=O)(O)O)P(=O)(O)O)cc(c1O)Cc1cc(C(P(=O)(O)O)P(=O)(O)O)cc(c1O)Cc1cc(C(P(=O)(O)O)P(=O)(O)O)cc(c1O)C2)P(=O)(O)O | – | – | 4.40 | –
CCCOc1c2cccc1Cc1cc(C(P(=O)(O)O)P(=O)(O)O)cc(c1O)Cc1cccc(c1OCCC)Cc1cccc(c1O)C2 | – | – | 5.15 | –

From ChEMBL document CHEMBL1153248, “Inhibition of Yersinia protein tyrosine phosphatase by phosphonate derivatives of calixarenes” (Bioorg Med Chem Lett, 2010)
